Drawing on ChEMBL document CHEMBL4257594 (J Med Chem, 2018), this text covers inhibition, EC50 and Activity for one compound.

One series concerns the target CYP3A4 (Homo sapiens, UniProt P08684). Briefly: Inhibition of human liver microsome CYP3A4 at 1 uM expressed in baculosomes using fluorogenic-DBOMF as substrate preincubated for 10 mins followed by substrate addition and measured after 60 mins by fluorescence based assay. Format: ADME, microsomes. To be noted: recombinant CYP3A4 expressed in baculosomes, probe DBOMF (fluorogenic). In a few lines:
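CYP3A4 baculosomes preincubated with drug at 1 µM for 10 min at 37 °C before Vivid green substrate added. Fluorescence (ex/em 485/520) read 60 min after substrate addition. Percent inhibition set against 10 μM ketoconazole as the 100% control; mean ± SD of three independent experiments run in triplicate.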

Another series addresses Cytochrome P450 3A4 (Homo sapiens, UniProt P08684). As to the kind of experiment: Inhibition of human liver microsome CYP3A4 expressed in baculosomes using fluorogenic-DBOMF as substrate preincubated for 10 mins followed by substrate addition and measured after 60 mins by fluorescence based assay. Format: ADME, microsomes.
In series [1] the target is T1, NPC intracellular cholesterol transporter 1 (Homo sapiens) (UniProt O15118).
T1 sequence (whole entry): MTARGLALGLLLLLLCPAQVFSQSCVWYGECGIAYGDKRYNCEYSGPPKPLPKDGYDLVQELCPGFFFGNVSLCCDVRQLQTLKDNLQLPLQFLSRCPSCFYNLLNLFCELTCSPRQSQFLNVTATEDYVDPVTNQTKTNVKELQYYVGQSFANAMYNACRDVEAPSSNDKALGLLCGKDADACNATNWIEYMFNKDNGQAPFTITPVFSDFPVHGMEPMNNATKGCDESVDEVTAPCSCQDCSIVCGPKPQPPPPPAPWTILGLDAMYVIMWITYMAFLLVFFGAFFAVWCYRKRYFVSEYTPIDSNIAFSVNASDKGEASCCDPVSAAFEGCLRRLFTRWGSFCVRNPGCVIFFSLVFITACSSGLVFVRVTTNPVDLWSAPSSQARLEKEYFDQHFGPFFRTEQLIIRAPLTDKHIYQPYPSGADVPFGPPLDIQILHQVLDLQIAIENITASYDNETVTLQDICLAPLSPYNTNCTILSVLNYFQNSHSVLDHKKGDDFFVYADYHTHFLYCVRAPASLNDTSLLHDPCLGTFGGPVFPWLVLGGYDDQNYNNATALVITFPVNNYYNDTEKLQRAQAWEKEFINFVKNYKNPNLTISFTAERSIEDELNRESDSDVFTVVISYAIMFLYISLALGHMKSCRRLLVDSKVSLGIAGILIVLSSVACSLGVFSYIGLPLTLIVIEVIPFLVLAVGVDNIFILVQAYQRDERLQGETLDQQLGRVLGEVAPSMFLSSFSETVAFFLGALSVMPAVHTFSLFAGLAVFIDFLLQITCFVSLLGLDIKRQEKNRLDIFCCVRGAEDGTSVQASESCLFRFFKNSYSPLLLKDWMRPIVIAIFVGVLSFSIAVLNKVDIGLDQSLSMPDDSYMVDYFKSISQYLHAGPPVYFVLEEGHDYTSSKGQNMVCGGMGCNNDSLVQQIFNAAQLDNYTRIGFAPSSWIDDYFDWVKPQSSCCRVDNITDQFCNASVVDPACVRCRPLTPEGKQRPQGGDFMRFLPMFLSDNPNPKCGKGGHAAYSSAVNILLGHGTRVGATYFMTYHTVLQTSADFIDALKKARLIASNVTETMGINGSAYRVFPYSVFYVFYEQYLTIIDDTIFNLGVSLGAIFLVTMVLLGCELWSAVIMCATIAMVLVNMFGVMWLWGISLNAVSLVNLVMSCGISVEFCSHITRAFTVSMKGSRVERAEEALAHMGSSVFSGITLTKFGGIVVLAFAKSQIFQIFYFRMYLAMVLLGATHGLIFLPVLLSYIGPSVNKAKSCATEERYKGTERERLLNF
As to the kind of experiment: Binding affinity to NPC1 in HUVEC assessed as increase in cholesterol accumulation in late endosome/lysosome at 0.2 uM after 14 hrs by filipin staining-based confocal microscopy. In kind it is cell-based. The procedure, abridged: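 Methods give HUVEC (2,000) on chamber slides, settled overnight, then 0.1 µM drug or DMSO for 14 h; legend gives 0.2 μM for 24 h. Cells fixed in 4% paraformaldehyde for 15 min, then stained with 50 µg/ml filipin for 1 h in the dark. Imaged by confocal microscopy at 360/460 nm.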

For series [2], the target named is Non-selective voltage-gated ion channel VDAC1 (Homo sapiens) (UniProt P21796). As to the kind of experiment: Binding affinity to VDAC1 in HUVEC assessed as AMPK phosphorylation at Thr172 residue after 24 hrs by Western blot analysis. In kind it is cell-based.
Sequence of Non-selective voltage-gated ion channel VDAC1 (Homo sapiens) (P21796 whole entry): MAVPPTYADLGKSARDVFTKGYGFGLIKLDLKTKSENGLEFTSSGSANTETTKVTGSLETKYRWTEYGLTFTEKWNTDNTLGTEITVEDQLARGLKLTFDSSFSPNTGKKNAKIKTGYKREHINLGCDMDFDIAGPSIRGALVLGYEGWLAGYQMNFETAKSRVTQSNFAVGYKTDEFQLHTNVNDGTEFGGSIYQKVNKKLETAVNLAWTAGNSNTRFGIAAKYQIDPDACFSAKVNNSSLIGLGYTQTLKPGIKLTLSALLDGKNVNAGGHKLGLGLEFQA
Series [3] has the same target. As to the kind of experiment: Binding affinity to VDAC1 in HUVEC assessed as ACC1 phosphorylation at Ser79 residue at 0.01 to 1 uM after 24 hrs by Western blot analysis. Format: cell-based. The procedure, abridged: (§1)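 HUVEC treated with 0.01, 0.03, 0.1, 0.3 or 1 μM drug, or DMSO, for 24 h. Lysed in RIPA buffer, protein normalized, then run on Western blot: 5% BSA block 1 h, primary antibody overnight at 4 °C, secondary 1 h, chemiluminescence imaging. Band gray value and area quantified; mean ± SD of three independent experiments.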

The subject of series [4] is HUVEC. Briefly: Binding affinity to NPC1/VDAC1 in HUVEC assessed as reduction in mTOR phosphorylation at Ser2481 residue up to 1 uM after 24 hrs Western blot analysis. Particulars: Homo sapiens. In kind it is cell-based. The procedure, abridged:
as §1

Series [5] relates to HUVEC. Briefly: Binding affinity to NPC1/VDAC1 in HUVEC assessed as reduction in mTOR-mediated S6K phosphorylation at Thr389 residue up to 1 uM after 24 hrs Western blot analysis. In kind it is cell-based. To be noted: Homo sapiens. In a few lines:
as §1

For series [6], the target named is Non-selective voltage-gated ion channel VDAC1 (Homo sapiens) (UniProt P21796). Briefly: Binding affinity to VDAC1 (unknown origin) at 10 uM using itraconazole as probe by photoaffinity probe competitor assay.

The source made the active and inactive calls. No cut-off for these calls is given here.

Sequence of Cytochrome P450 3A4 (P08684 whole entry): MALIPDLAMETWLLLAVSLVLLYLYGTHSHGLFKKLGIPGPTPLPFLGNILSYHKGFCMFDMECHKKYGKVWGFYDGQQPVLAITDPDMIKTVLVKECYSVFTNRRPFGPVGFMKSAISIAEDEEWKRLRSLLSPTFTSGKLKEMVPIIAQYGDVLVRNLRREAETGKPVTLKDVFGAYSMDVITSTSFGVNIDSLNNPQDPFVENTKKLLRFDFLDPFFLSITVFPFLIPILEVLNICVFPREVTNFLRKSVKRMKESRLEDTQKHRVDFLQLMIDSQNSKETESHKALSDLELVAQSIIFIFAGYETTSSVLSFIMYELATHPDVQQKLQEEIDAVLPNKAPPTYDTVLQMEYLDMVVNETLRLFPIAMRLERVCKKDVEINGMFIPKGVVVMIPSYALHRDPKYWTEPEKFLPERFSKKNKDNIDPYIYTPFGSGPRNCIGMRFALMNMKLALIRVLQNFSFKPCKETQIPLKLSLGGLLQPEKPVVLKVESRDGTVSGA
Sequence of CYP3A4 (P08684 whole entry): as above

Turning to `CCC(C)n1ncn(-c2ccc(N3CCN(c4ccc(OC[C@@H]5CO[C@@](Cn6cnnn6)(c6ccc(Cl)cc6Cl)O5)cc4)CC3)cc2)c1=O` (stereo partly drawn), the inhibition at 1 h, 1 µM at CYP3A4 worked out at 2%. In addition, the EC50 on Cytochrome P450 3A4 was more than 20 µM. Also, the outcome (in series [1]; in series [3]; in the series on HUVEC [4]; in the series with HUVEC [5]; in series [6]) was Active. In addition, the Activity entry in series [2] was “Dose-dependent effect”.
